# From PubChem
# Most compounds without a hit are left out; they make up all but 3.7% or so of the library.
# SR-BI DiI inh = inhibitors of SR-BI mediated HDL lipid uptake, primary screen, ldlA[mSR-BI] cells, fluorescence, single point | ldlA[mSR-BI] CHO cells, DiI-HDL uptake fluorescence, 3 h | Scavenger receptor class B member 1 (Mus musculus), Q61009 | inhibition, % at 12.5 µM | hit rate 0.96% among 320,000;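 active means mean replicate inhibition of at least 70% and a set share of replicates each scoring 70 or more; inconclusive means meets just one of the two criteria; inactive means fails both criteria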;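 further: 0% = median of neutral control wells and 100% = median of positive control wells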
# SR-BI DiI-HDL act = activators of SR-BI mediated DiI-HDL uptake, primary screen, ldlA[mSR-BI] CHO cells, DiI fluorescence; 3 h; 100 = double the neutral-control signal; activation, % at 12.5 µM; hit rate 0.096% among 320,000;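 active means mean replicate activation of at least 60% and every replicate at or above 60%; inconclusive means mean or all-replicate condition met, but not both; inactive means mean below 60% and not all replicates reaching 60%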;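 further: 0% = median plate neutral-control signal and 100% = twice that signal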
#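 Material – SR-BI-overexpressing, LDLR-lacking CHO cells · Medium – BSA-supplemented, HEPES-buffered Ham's F12, pH 7.4 · Doses – single concentration · Times – compound with DiI-HDL co-incubation, 3 h at 37 °C · Measured by – bottom-read fluorescence, 550/595 nm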
# AHR act = AHR activators, primary screen, cell-based, luminescence, luciferase reporter, human; AHR-responsive luciferase reporter cells; activation, % at 5 µM; hit rate 2.5% among 320,000; in the data active means activation above about 47%;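 further: 0% = vehicle wells and 100% = reference agonist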
# Target sequence (P35869 whole entry, looked up): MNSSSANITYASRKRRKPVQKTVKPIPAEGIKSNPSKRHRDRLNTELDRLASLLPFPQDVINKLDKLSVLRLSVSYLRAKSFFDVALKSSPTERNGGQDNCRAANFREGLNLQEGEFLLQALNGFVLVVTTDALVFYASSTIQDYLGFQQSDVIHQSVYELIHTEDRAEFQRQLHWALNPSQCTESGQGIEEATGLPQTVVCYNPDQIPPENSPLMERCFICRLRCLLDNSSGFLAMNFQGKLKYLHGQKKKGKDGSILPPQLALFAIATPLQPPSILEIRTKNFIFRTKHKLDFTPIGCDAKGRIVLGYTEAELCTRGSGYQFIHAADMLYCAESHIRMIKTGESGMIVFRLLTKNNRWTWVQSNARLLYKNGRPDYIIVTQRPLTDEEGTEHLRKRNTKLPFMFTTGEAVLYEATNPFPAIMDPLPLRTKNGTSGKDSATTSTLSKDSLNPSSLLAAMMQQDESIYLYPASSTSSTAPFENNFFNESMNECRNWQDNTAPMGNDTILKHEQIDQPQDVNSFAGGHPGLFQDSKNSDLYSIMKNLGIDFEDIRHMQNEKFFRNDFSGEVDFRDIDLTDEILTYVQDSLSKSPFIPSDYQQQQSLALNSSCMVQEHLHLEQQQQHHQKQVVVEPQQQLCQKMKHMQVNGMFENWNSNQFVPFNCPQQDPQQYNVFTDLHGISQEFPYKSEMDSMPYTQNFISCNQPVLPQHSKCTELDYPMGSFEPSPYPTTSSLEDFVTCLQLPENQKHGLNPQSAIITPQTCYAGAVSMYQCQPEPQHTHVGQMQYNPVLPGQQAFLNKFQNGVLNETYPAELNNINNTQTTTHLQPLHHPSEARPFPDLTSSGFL
# FXN GAA850 act = FXN promoter activators, primary screen, cell-based, luciferase luminescence, HEK293 lucGAA850; HEK293 lucGAA850 FXN promoter luciferase reporter, 24 h; percent of 10 µM SAHA response; activation, % at 6 µM; hit rate 0.56% among 360,000; AID 540364, 2011;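 active means activation above the average of all compounds screened plus 3 SD, cutoff fixed separately per campaign, cut at about 7.5% in these data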;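 further: 0% = DMSO wells and 100% = 10 µM SAHA wells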
# JMJD2C inh = inhibitors of GASC-1 histone demethylase, primary screen, biochemical, fluorescence, DELFIA europium; GST-JMJD2C(1-420) H3K9me3 demethylation; inhibition, % at 2.35 µM; hit rate 0.069% among 330,000;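 active means more than half of a compound's replicate wells show inhibition beyond 50%, single wells judged on their own value; inconclusive means some, but no more than half, of replicates pass 50% inhibition; inactive means no replicate passes 50% inhibition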;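 further: signal counts dimethyl H3K9 product captured on neutravidin plate; 0% = median of DMSO wells and 100% = 0.3 times that DMSO median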
# Active calls of the source: *; ? = inconclusive; nt = no result shown.
SMILES,SR-BI DiI inh,SR-BI DiI-HDL act,AHR act,FXN GAA850 act,JMJD2C inh
O=C(Nc1cc(F)cc(F)c1)c1sc(Cl)nc1-c1ccccc1,3.5,-3.5,6.7,0.7,-5.2
O=C(NC(=S)Nc1ccc2c(c1)OCCO2)c1ccccc1F,27.5,-27.5,58.3*,3.6,7.1
Brc1ccccc1-c1nnc2sc(-c3ccc4c(c3)OCCO4)nn12,-1.5,1.5,7.3,-3.1,8.3
CC(c1ccccc1)C(NC(=O)OCC1c2ccccc2-c2ccccc21)C(=O)O (configuration not stated),-6.6,6.6,4.3,-1.4,-0.7
Nc1ncnc2c1ncn2[C@@H]1O[C@H](CO)[C@@H](O)[C@@H]1O,-4.5,4.5,1.9,-1.6,-0.6
Cc1ccc(-c2cc(-c3ccccc3)nc(NN)n2)cc1,32.4,-32.4,66.4*,0.0,0.8
CC1CCc2sc(C(=O)N/N=C/c3ccc([N+](=O)[O-])cc3)cc2C1 (configuration not stated),-9.6,9.6,65.5*,0.3,6.2
COC(=O)c1cc(C(=O)c2c(C)cc3ccccn23)cc([N+](=O)[O-])c1,nt,nt,2.4,-2.7,0.4
COc1cc2cc(CN(CCc3ccccc3C)C(=S)NCCCN(C)C)c(=O)[nH]c2cc1OC,-24.2,24.2,2.0,-3.1,5.7
COc1cc(OC)c(NC(=O)c2ccc(F)cc2)cc1Cl,64.7,-64.7,1.6,1.4,-6.3
Cc1cc(NC(=O)c2cccc(Cl)c2)n[nH]1,-0.3,0.3,70.7*,2.7,-2.7
O=C(O)C(=O)/C(=C\c1cccc(Cl)c1)c1ccc2ccccc2n1,-7.8,7.8,31.7,6.5,15.8
Cc1ccc2c(c1)N=C(c1ccccc1)CC(C(Cl)Cl)=N2,26.9,-26.9,61.8*,-0.1,-25.9
NC(=S)N/N=C\c1c(OCc2ccccc2Cl)ccc2ccccc12,59.8,-59.8,70.2*,-2.3,-6.6
COc1ccc2c(c1)c(=O)cc(C)n2CC(=O)NCc1ccco1,-13.4,13.4,42.2,1.7,1.6
Nc1[nH]n2c(=O)c3c(nc2c1N=Nc1ccccc1)CCCC3,-16.6,16.6,11.0,0.4,3.5
O=C(Nc1ccc(-c2csc(Nc3ccc(Cl)cc3)n2)cc1)c1ccccc1,92.8*,-92.8,33.9,1.2,30.1
Cc1cc(C)cc(N=c2c([N+](=O)[O-])nn(-c3ccc(Cl)cc3)n2O)c1,80.3*,-80.3,40.1,1.1,-5.9
COc1ccc(-c2cnc3c(-c4ccc(F)cc4)cnn3c2N)cc1,95.3*,-95.3,5.5,6.6,-25.2
Cc1ccc(OCCNCC(O)COc2ccccc2)cc1 (configuration not stated),11.8,-11.8,65.8*,-0.4,-10.4
O=C1OC(c2ccc(Br)cc2)=N/C1=C\N1CCCCC1,22.1,-22.1,63.0*,3.9,0.2
Cn1cc(-c2csc(C(C)(O)c3cccc(F)c3)n2)cn1 (configuration not stated),nt,nt,nt,1.3,nt
COc1ccc(C(=O)Nc2nnc(Cc3cccs3)s2)cc1OC,18.3,-18.3,77.7*,-0.7,-8.0
COc1ccc(-c2nnn(CC(=O)N(c3cccc(O)c3)C(C)C(=O)NC3CCCC3)n2)cc1OC (configuration not stated),15.8,-15.8,-0.5,0.1,-1.1
O=c1cc(-c2ccccc2)nc2cc(-c3ccc(F)cc3)[nH]n12,3.7,-3.7,51.6*,-3.0,-22.3
SMILES,SR-BI DiI inh,SR-BI DiI-HDL act,AHR act,FXN GAA850 act,JMJD2C inh
C[n+]1ccccc1/C=C/c1cc(Br)ccc1O,20.6,-20.6,59.9*,2.3,-4.3
Cc1ccccc1/C=C1\C(=O)Nc2ccc(F)cc21,8.4,-8.4,8.5,0.7,-6.5
O=[N+]([O-])c1ccc2[nH]c(O)c(N=NC(=S)Nc3cccnc3)c2c1,nt,nt,62.1*,0.8,10.4
Cc1ccc2cc(CN(CC3CCCO3)C(=S)Nc3ccccc3)c(=O)[nH]c2c1C (configuration not stated),9.4,-9.4,51.2*,-5.9,3.7
Cc1cc(C)c(C)c(OCC(=O)N2CCN(c3ccccn3)CC2)c1,3.2,nt,27.0,4.1,-20.4
COc1ccc2cc(-c3ccccc3)ncc2c1,-33.2,33.3,22.3,4.5,-2.7
CCOCCCNC(=O)c1c(N)n(-c2ccc3c(c2)OCO3)c2nc3ccccc3nc12,16.6,-16.6,9.8,0.4,-1.9
COc1ccc(-c2cnn3c(N)c(S(=O)(=O)C(C)(C)C)cnc23)cc1,11.9,-11.9,5.5,-1.3,5.9
CCOc1cccc2sc(NC(=O)CCS(=O)(=O)c3ccccc3)nc12,38.1,-38.1,57.1*,-2.2,36.4
CCOC(=O)c1sc(Nc2ccc(C)cc2C)nc1C,15.3,-15.3,13.1,5.3,-1.9
O=[N+]([O-])c1cc(Cl)ccc1Oc1ccc(-c2nnco2)cc1,-0.5,0.5,4.4,2.1,-4.7
CCC/C(=N/NC(=O)c1ccc2c(c1)OCO2)c1cccs1,-9.0,9.0,63.6*,2.7,3.1
Cc1ccc(NCC(=O)N=Nc2c(O)[nH]c3ccc([N+](=O)[O-])cc23)cc1,nt,nt,124.5*,nt,6.9
COc1ccc(CCNC(=O)CNS(=O)(=O)c2ccc(Br)cc2)cc1,-6.2,6.2,-0.6,-0.4,4.4
CCNC(=S)/N=C(/Nc1ccc(OC)cc1)Nc1nc(C)cc(C)n1,nt,nt,8.3,0.3,-20.8
CC(C)(C)N1C(=O)[C@H]2[C@@H](c3ccc(Br)cc3)N3C(=O)N(c4ccccc4)C(=O)[C@@]3(C)[C@H]2C1=O,-19.2,19.2,3.1,12.0*,-2.0
CCc1ccc2[nH]c(C(=O)Nc3ccc(F)cc3Br)cc2c1,10.0,-10.0,48.6*,1.6,3.6
COc1ccc(OCC(=O)N/N=C/C(C)=C/c2ccco2)c(Br)c1,nt,nt,12.3,-2.4,67.0*
Cc1cc([N+](=O)[O-])ccc1NC(=O)Nc1ccccc1F,93.8*,-93.8,6.6,1.2,-6.2
CCc1cccc2c(C(=S)N3CCCC3)c[nH]c12,-11.3,11.3,16.0,1.6,-4.5
COc1cc(C(=O)OCC(=O)c2cc(C)n(C)c2C)cc(OC)c1OC,63.0,-63.0,5.4,-3.1,-5.3
COc1cc(NC(=O)c2ccccc2Cl)ccc1NC(=O)c1cccs1,66.6,-66.6,0.0,3.3,-2.8
COc1ccccc1N1CCN(c2ncnc3c2oc2ccccc23)CC1,15.8,-15.8,8.6,1.1,14.5
COc1ccc(N(C(=O)c2ccco2)C(C(=O)NC2CCCC2)c2cc(OC)c(OC)c(OC)c2)cc1 (configuration not stated),4.4,-4.4,0.2,-1.1,2.9
FC(F)(F)c1ccccc1-c1nc(-c2ccncc2)no1,5.6,-5.6,1.1,3.5,-4.3
S=C(NCCCn1ccnc1)Nc1cccc(Cl)c1,-7.4,7.4,49.1*,0.6,15.7
COc1ccc(-c2cn(-c3ccccc3)c(=S)[nH]2)cc1OC,13.6,-13.6,42.7,2.3,-2.6
Cc1cccc(NC(=O)c2cccc(C(=O)Nc3cccc(C)n3)c2)n1,-1.9,1.9,49.8*,0.6,-3.5
CCCNC(=O)C[C@@H]1C[C@@H]2c3cc(NS(=O)(=O)c4ccc(OC)cc4)ccc3O[C@@H]2[C@@H](CO)O1,nt,nt,nt,-0.2,nt
